Experiments:
[1] = biological target: T1, Serine/threonine-protein kinase Chk1 (Homo sapiens, UniProt O14757); test: Inhibition of human recombinant Chk1 using biotinylated AKT substrate after 30 mins by Alphascreen biochemical assay
T1 sequence (O14757 whole entry): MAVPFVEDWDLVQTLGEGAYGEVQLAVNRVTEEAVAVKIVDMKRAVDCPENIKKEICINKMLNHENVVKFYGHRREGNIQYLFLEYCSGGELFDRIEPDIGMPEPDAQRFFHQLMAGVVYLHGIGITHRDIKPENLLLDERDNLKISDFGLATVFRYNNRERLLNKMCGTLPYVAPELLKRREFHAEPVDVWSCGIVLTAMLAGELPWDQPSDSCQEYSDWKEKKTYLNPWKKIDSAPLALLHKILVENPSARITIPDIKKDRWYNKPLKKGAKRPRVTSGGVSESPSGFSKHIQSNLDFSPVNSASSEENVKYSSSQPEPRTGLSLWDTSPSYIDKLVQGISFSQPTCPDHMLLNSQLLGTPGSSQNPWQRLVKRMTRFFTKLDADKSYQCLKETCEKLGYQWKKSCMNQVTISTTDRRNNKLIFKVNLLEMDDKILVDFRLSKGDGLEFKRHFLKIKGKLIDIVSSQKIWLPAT

[2] = biological target: T1, Serine/threonine-protein kinase Chk1; test: Inhibition of CHK1 in human HT29 cells assessed as phosphorylation of histone H3 after 24 hrs by checkpoint abrogation cellular assay; format: cell-based, HT-29
Acetylcholinesterase = Acetylcholinesterase (Homo sapiens, UniProt P22303); test: Inhibition of human acetylcholine esterase by horseradish peroxidase-coupled fluorescence assay
Acetylcholinesterase, sequence (P22303 whole entry): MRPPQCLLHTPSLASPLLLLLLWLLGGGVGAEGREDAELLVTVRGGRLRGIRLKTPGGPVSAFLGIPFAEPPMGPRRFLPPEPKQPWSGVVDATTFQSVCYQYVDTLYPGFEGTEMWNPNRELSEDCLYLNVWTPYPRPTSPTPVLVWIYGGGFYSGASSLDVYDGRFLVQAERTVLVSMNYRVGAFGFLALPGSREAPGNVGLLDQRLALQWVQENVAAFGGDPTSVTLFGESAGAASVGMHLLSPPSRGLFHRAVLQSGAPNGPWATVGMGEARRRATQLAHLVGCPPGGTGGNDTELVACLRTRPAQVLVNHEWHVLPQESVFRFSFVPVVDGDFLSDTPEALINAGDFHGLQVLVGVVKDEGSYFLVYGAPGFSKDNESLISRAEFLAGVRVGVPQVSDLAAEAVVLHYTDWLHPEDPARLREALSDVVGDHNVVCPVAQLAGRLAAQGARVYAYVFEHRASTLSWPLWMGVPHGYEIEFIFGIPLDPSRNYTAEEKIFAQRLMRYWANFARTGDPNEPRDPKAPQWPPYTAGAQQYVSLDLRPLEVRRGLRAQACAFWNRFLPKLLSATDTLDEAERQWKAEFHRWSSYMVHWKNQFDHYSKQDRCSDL
In short: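 Human AChE at 0.006 U/ml, with 0.25 μM acetylcholine chloride, 0.06 U/ml choline oxidase, 0.05 U/ml horseradish peroxidase and 200 μM Amplex Red, in proprietary buffer with test compound. Incubated 30 min at 25 °C. Fluorescence read.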

SMILES	IC50 [1] [nM]	EC50 [2] [nM]	IC50 (Acetylcholinesterase) [nM]
N#Cc1cc2c(cn1)[nH]c1ncc(-c3cccnc3)cc12	76.5	> 5000	–
C[C@@H]1C[C@H](C)CN(Cc2ccc(-c3cnc4[nH]c5cnc(C#N)cc5c4c3)cc2)C1	4.2	209	4100
N#Cc1cc2c(cn1)[nH]c1ncc(-c3ccccn3)cc12	127	> 5000	–
OCc1cc2c(cn1)[nH]c1ncc(-c3ccc(CN4CCCCC4)cc3)cc12	18.3	447	–
Oc1cc2c(cn1)[nH]c1ncc(-c3ccc(CN4CCCCC4)cc3)cc12	863	–	–
c1cncc(-c2cc3c(cn2)[nH]c2ncc(-c4ccc(CN5CCCCC5)cc4)cc23)c1	0.95	75.1	493
CC1(C)CCN(Cc2ccc(-c3cnc4[nH]c5cnc(C#N)cc5c4c3)cc2)CC1	4.4	172	11
CCN1CCc2cc(-c3cnc4[nH]c5cnc(C#N)cc5c4c3)ccc2C1	2.3	152	160
N#Cc1cc2c(cn1)[nH]c1ncc(-c3nc(CN4CCCCC4)cs3)cc12	13.6	658	18
CC(C)(c1ccc(-c2cnc3[nH]c4cnc(C#N)cc4c3c2)cc1)N1CCCCC1	10.2	228	507
NC(=O)c1cc2c(cn1)[nH]c1ncc(-c3ccc(CN4CCCCC4)cc3)cc12	4.3	292	217
N#Cc1cc2c(cn1)[nH]c1ncc(-c3ccc(CN4CCC[C@@H](O)C4)cc3)cc12	1.9	118	708
Cn1ccc(-c2cnc3[nH]c4cnc(C#N)cc4c3c2)n1	33.8	2500	–
COc1cc2c(cn1)[nH]c1ncc(-c3ccc(CN4CCCCC4)cc3)cc12	19.8	986	–
CC(=O)Nc1cccc(-c2cnc3[nH]c4cnc(C#N)cc4c3c2)c1	13.5	425	–
N#Cc1cc2c(cn1)[nH]c1ncc(-c3cccs3)cc12	20.2	478	–
N#Cc1cc2c(cn1)[nH]c1ncc(-c3ccc(CN4CCOCC4)cc3)cc12	13.9	216	13300
N#Cc1cc2c(cn1)[nH]c1ncccc12	414	–	–
N#Cc1cc2c(cn1)[nH]c1ncc(-c3ccc(CN4CCC(C#N)CC4)cc3)cc12	11.6	339	2690
c1ncc(-c2cc3c(cn2)[nH]c2ncc(-c4ccc(CN5CCCCC5)cc4)cc23)o1	0.46	23.9	323
N#Cc1cc2c(cn1)[nH]c1ncc(-c3ccc(CN4CCC(O)CC4)cc3)cc12	1.8	144	378
c1cnc(-c2cc3c(cn2)[nH]c2ncc(-c4ccc(CN5CCCCC5)cc4)cc23)cn1	2.3	168	1210
c1nnc(-c2cc3c(cn2)[nH]c2ncc(-c4ccc(CN5CCCCC5)cc4)cc23)o1	0.95	103	450
N#Cc1cc2c(cn1)[nH]c1ncc(Br)cc12	140	–	–

SMILES	IC50 [1] [nM]	EC50 [2] [nM]	IC50 (Acetylcholinesterase) [nM]
CCNC(=O)c1cc2c(cn1)[nH]c1ncc(-c3ccc(CN4CCCCC4)cc3)cc12	102	2230	–
c1cc2c(cn1)[nH]c1ncc(-c3ccc(CN4CCCCC4)cc3)cc12	18.6	1920	–
Cn1cc(-c2cc3c(cn2)[nH]c2ncc(-c4ccc(CN5CCCCC5)cc4)cc23)cn1	0.31	9	874
c1cc(-c2cnc3[nH]c4cnc(-c5cnoc5)cc4c3c2)ccc1CN1CCCCC1	1.1	145	659
CCNc1cnc2[nH]c3cnc(C#N)cc3c2c1	56.6	1790	–
CC1(C)CCCN(Cc2ccc(-c3cnc4[nH]c5cnc(C#N)cc5c4c3)cc2)C1	9.4	128	3330
CCN1CCc2sc(-c3cnc4[nH]c5cnc(C#N)cc5c4c3)cc2C1	0.78	50.9	259
N#Cc1cc2c(cn1)[nH]c1ncc(-c3ncc[nH]3)cc12	14.7	> 5000	–
N#Cc1cc2c(cn1)[nH]c1ncc(-c3ccc(CN4CCCCC4)nc3)cc12	5.3	540	187
c1ncc(-c2cc3c(cn2)[nH]c2ncc(-c4ccc(CN5CCCCC5)cc4)cc23)s1	1.3	62.7	496
N#Cc1cc2c(cn1)[nH]c1ncc(O)cc12	38.1	> 5000	–
N#Cc1cc2c(cn1)[nH]c1ncc(-c3ccc(CN4CCC(F)CC4)cc3)cc12	5	95.8	890
N#Cc1cc2c(cn1)[nH]c1ncc(-c3ccccc3O)cc12	41.7	> 5000	–
N#Cc1cc2c(cn1)[nH]c1ncc(-c3cccc(CO)c3)cc12	27.1	> 5000	–
c1cc(-c2cc3c(cn2)[nH]c2ncc(-c4ccc(CN5CCCCC5)cc4)cc23)cnn1	2.9	656	1040
c1cc(-c2cc3c(cn2)[nH]c2ncc(-c4ccc(CN5CCCCC5)cc4)cc23)ccn1	9.1	1570	777
c1ncc(-c2cc3c(cn2)[nH]c2ncc(-c4ccc(CN5CCCCC5)cc4)cc23)cn1	5.1	163	266
CN1CCN(c2cccc(-c3cnc4[nH]c5cnc(C#N)cc5c4c3)c2)CC1	1.9	133	4770
CN1CCN(c2ccc(-c3cnc4[nH]c5cnc(C#N)cc5c4c3)cc2)CC1	–	–	18
N#Cc1cc2c(cn1)[nH]c1ncc(-c3ccoc3)cc12	16.6	180	–
N#Cc1cc2c(cn1)[nH]c1ncc(-c3ccc(N4CCOCC4)cc3)cc12	78.7	219	–
C[C@@H]1CCC[C@H](C)N1Cc1ccc(-c2cnc3[nH]c4cnc(C#N)cc4c3c2)cc1	2.1	99.1	135
N#Cc1cc2c(cn1)[nH]c1ncc(-c3ccncc3)cc12	42.7	> 5000	–
N#Cc1cc2c(cn1)[nH]c1ncc(-c3ccc(CO)cc3)cc12	11.4	938	–

Reference: ChEMBL document CHEMBL3580561, “Mitigation of Acetylcholine Esterase Activity in the 1,7-Diazacarbazole Series of Inhibitors of Checkpoint Kinase 1” (J Med Chem, 2015)
